Data from ChEMBL document CHEMBL4842338, “System-oriented optimization of multi-target 2,6-diaminopurine derivatives: Easily accessible broad-spectrum antivirals active against flaviviruses, influenza virus and SARS-CoV-2” (Eur J Med Chem, 2021).
Calls of active or inactive are those of the source. The rule behind the calls is not given here.

Columns and labels:
[1] = system: Huh-7; experiment: (§1) Cytotoxicity against human Huh-7 cells assessed as reduction in cell viability by Celltiter-Glo luminescent cell viability assay; format: cell-based; details: huh-7
In short: (§2)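 Compound-exposed cells assessed by CellTiter-Glo luminescence versus DMSO control; CC50 from dose-response.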

[2] = system: Zika virus; experiment: Antiviral activity against Zika virus H/PF/2013 infected in pre-seeded Huh-7 cells assessed as inhibition of viral replication incubated for 72 hrs by immunodetection based secondary yield reduction assay; format: functional, organism-based; details: H/PF/2013, Huh-7, 72 h
[3] = system: West Nile virus; experiment: Antiviral activity against West Nile virus lineage 1 (Italy/2009) infected in pre-seeded Huh-7 cells assessed as inhibition of viral replication incubated for 48 hrs by immunodetection based direct yield reduction assay; format: functional, organism-based
[4] = Selectivity index, ratio of CC50 for human Huh-7 cells to IC50 for West Nile virus lineage 1 (Italy/2009) infected in pre-seeded Huh-7 cells assessed as inhibition of viral replication incubated for 48 hrs by immunodetection based plaque reduction assay; format: toxicity, cell-based; details: read-out: Selectivity Index
[5] = Selectivity index, ratio of CC50 for human Huh-7 cells to IC50 for Dengue virus serotype 2 New Guinea C infected in pre-seeded Huh-7 cells assessed as inhibition of viral replication incubated for 72 hrs by immunodetection based secondary yield reduction assay; format: toxicity, cell-based; details: read-out: Selectivity Index
[6] = Selectivity index, ratio of CC50 for human Huh-7 cells to IC50 for West Nile virus lineage 1 (Italy/2009) infected in pre-seeded Huh-7 cells assessed as inhibition of viral replication incubated for 48 hrs by immunodetection based direct yield reduction assay; format: toxicity, cell-based; details: read-out: Selectivity Index
In short: (§3)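 Direct yield reduction in Huh7 cells (7000/well), infected with 50 TCID₅₀ of DENV or ZIKV, or 25 TCID₅₀ of WNV. Adsorption 1 h at 37 °C, then virus removed and serial compound dilutions added. Incubated 72 h (DENV, ZIKV) or 48 h (WNV). Viral antigen immunodetected on the monolayer. IC₅₀ by non-linear regression, mean of three experiments. SI = CC₅₀ (Huh7, CellTiter-Glo luminescence)/IC₅₀.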

[7] = system: West Nile virus; experiment: Antiviral activity against West Nile virus lineage 1 (Italy/2009) infected in pre-seeded Huh-7 cells assessed as inhibition of viral replication incubated for 48 hrs by immunodetection based plaque reduction assay; format: functional, organism-based; details: Huh-7, 48 h
[8] = Selectivity index, ratio of CC50 for human Huh-7 cells to IC50 for Zika virus H/PF/2013 infected in pre-seeded Huh-7 cells assessed as inhibition of viral replication incubated for 72 hrs by immunodetection based secondary yield reduction assay; format: toxicity, cell-based; details: read-out: Selectivity Index
[9] = system: dengue virus type 2; experiment: Antiviral activity against Dengue virus serotype 2 New Guinea C infected in pre-seeded Huh-7 cells assessed as inhibition of viral replication incubated for 72 hrs by immunodetection based secondary yield reduction assay; format: functional, organism-based
[10] = as §1; format: cell-based; details: Huh-7 cells; in short: as §2
[11] = system: dengue virus type 2; experiment: Antiviral activity against Dengue virus serotype 2 New Guinea C infected in pre-seeded Huh-7 cells assessed as inhibition of viral replication incubated for 72 hrs by immunodetection based direct yield reduction assay; format: functional, organism-based; details: Dengue virus, New Guinea C, Huh-7, 72 h; read-out: IC50
[12] = Selectivity index, ratio of CC50 for human Huh-7 cells to IC50 for Dengue virus serotype 2 New Guinea C infected in pre-seeded Huh-7 cells assessed as inhibition of viral replication incubated for 72 hrs by immunodetection based direct yield reduction assay; format: toxicity, cell-based; details: read-out: Selectivity Index; in short: as §3
[13] = target: Abl (Tyrosine-protein kinase ABL1) (Homo sapiens, UniProt P00519); experiment: Inhibition of human recombinant N terminal His6 tagged Abl (27 to end residue) assessed as residual activity at 5 uM using KKGEAIYAADFA-NH2 as a substrate in the presence of NP-40 incubated for 10 mins by scintillation counting analysis relative to control; details: probe KKGEAIYAADFA-NH2, read-out: Activity
Sequence of Abl (Tyrosine-protein kinase ABL1) (P00519 whole entry): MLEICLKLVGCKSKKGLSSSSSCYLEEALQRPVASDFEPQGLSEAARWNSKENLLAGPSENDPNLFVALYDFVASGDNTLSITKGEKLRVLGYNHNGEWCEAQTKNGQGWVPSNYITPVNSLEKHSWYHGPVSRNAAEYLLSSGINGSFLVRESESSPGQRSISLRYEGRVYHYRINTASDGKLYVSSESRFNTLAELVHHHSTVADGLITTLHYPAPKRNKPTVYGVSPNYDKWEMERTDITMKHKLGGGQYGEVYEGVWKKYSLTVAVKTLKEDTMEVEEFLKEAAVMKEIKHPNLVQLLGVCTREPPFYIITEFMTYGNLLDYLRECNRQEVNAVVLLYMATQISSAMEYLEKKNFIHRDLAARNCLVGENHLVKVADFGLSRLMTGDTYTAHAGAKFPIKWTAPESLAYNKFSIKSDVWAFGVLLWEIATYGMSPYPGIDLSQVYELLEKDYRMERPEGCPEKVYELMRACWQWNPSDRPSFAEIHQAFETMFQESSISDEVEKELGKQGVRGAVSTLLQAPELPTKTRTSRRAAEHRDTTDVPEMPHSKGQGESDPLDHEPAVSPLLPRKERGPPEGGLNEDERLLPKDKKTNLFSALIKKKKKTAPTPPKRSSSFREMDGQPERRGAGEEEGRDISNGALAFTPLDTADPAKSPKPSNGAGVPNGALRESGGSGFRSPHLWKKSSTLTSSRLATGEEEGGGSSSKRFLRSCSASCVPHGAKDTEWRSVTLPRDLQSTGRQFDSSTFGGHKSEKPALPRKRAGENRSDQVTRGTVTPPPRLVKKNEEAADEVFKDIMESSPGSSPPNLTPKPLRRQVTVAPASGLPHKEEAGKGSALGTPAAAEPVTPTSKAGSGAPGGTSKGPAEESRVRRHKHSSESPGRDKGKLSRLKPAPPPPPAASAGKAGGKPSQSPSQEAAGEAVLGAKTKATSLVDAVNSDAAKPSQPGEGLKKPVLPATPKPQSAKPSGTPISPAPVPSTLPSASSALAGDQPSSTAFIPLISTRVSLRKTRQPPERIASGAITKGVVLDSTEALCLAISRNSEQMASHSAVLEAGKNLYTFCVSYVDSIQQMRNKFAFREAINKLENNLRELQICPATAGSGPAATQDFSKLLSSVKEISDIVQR
In short: (§4)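 Compounds at fixed 5 μM; 10–50 ng kinase, substrate and NP-40/BSA per supplementary table, 10 μL at 30 °C for 10 min in low-binding tubes. Reactions spotted on filter, dried, scintillation counted. Mean ± SD of two independent experiments.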

[14] = target: CDK9/cyclin T1 (Homo sapiens, UniProt P50750); experiment: Inhibition of human full length CDK9/ His-tagged cT1 assessed as residual activity at 5 uM using CDKtide as a substrate in the presence of BSA incubated for 10 mins by scintillation counting analysis relative to control; format: protein-complex assay; details: full length CDK9/His-tagged cyclin T1 complex, probe CDKtide, read-out: Activity; in short: as §4
Sequence of CDK9/cyclin T1 (O60563 whole entry): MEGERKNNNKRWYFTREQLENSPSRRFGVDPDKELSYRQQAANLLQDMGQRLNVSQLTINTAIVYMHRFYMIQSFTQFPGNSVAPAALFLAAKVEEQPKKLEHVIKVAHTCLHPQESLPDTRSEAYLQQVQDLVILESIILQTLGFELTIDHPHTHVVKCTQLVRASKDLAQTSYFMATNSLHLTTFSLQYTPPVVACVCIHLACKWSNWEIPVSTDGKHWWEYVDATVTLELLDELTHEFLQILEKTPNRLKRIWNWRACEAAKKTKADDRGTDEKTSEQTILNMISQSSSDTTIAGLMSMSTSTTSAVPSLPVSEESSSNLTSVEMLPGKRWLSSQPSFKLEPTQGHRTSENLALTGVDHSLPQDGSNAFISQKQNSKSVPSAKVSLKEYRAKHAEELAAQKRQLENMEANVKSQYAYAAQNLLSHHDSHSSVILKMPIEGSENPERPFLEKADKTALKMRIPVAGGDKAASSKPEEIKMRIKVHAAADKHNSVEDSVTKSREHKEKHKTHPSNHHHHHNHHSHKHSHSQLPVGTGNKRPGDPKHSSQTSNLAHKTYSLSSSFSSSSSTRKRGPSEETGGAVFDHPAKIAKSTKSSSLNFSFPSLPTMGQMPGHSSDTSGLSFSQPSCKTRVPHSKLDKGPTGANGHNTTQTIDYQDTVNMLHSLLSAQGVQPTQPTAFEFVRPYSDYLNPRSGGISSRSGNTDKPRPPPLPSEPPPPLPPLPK
Sequence of CDK9/cyclin T1 (P50750 whole entry): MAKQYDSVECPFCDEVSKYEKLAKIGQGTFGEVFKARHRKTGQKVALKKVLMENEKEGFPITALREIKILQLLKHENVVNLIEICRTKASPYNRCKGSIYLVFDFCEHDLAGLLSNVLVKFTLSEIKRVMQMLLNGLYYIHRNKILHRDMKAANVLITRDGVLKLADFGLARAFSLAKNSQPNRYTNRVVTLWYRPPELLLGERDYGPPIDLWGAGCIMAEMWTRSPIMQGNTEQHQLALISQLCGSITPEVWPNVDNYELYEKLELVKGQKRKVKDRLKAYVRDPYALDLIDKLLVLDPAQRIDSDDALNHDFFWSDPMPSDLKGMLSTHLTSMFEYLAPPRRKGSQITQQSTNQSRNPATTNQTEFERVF

[15] = Antioxidant activity assessed as inhibition of ABTS radical scavenging activity at 10 uM to 1 mM measured after 10 mins; format: functional
In short: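 ABTS radical solution diluted in ethanol (1:100) to A734 0.70; 3.0 mL mixed with 30 μL sample in DMSO at 10 μM–1 mM; A734 read after exactly 10 min; ascorbic acid reference; % scavenging = (A0−As)/A0×100.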

[16] = Inhibition of full length ZIKV NS5-MTase domain using 7MeGpppAC4 as a substrate incubated for 30 mins by filter binding assay; design: species or system Zika virus
[17] = Inhibition of DENV NS5-MTase domain using GpppA2'OMe-RNA74 as a substrate incubated for 30 mins by filter binding assay; design: species or system dengue virus type 2; details: read-out: IC50
In short: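 MTase (1 μM) incubated with increasing inhibitor in 40 mM Tris-HCl pH 7.5, 5 mM DTT, 10 μM AdoMet ([3H]-labelled), 0.5 μM GpppA2′OMe-RNA74 substrate, 30 °C for 30 min; stopped in ice-cold 100 μM AdoHcy; DEAE filter binding, scintillation counting.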

[18] = Inhibition of Dengue virus 2 […] RNA dependent RNA polymerase incubated for 10 mins by picogreen staining based fluorescent analysis (Rvb= 0.27+/-0.03 uM); design: species or system dengue virus type 2
[19] = Inhibition of full length Dengue virus 2 NS5 RNA dependent RNA polymerase incubated for 10 mins by picogreen staining based fluorescent analysis (Rvb= 0.32+/-0.05 uM); design: species or system dengue virus type 2
[20] = target: Src (Proto-oncogene tyrosine-protein kinase Src) (Homo sapiens, UniProt P12931); experiment: Inhibition of human recombinant N terminal His6 tagged full length Src assessed as residual activity at 5 uM using KVEKIGEGTYGVVYK as a substrate in the presence of NP-40 incubated for 10 mins by scintillation counting analysis relative to control; details: probe KVEKIGEGTYGVVYK, read-out: Activity; in short: as §4
Sequence of Src (Proto-oncogene tyrosine-protein kinase Src) (P12931 2-536 limits assumed): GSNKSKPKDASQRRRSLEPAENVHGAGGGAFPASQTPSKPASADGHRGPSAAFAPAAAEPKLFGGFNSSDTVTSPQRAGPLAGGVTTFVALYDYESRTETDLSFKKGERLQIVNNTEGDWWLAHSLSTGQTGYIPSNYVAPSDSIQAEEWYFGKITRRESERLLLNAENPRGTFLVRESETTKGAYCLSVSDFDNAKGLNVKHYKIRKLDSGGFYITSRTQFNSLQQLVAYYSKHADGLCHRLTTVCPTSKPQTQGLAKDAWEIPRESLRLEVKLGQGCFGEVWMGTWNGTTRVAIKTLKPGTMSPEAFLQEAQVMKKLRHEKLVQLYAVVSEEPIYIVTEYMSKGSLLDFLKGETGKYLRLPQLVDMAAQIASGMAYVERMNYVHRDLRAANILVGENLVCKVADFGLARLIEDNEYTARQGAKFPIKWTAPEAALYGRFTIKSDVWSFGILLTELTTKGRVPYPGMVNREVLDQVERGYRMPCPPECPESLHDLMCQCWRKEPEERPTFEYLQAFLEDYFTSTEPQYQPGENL

[21] = target: Fyn (Tyrosine-protein kinase Fyn) (Homo sapiens, UniProt P06241); experiment: Inhibition of human recombinant N terminal His6 tagged full length Fyn assessed as residual activity at 5 uM using […] as a substrate in the presence of NP-40 incubated for 10 mins by scintillation counting analysis relative to control; details: probe […], read-out: Activity; in short: as §4
Sequence of Fyn (Tyrosine-protein kinase Fyn) (P06241 whole entry, canonical isoform): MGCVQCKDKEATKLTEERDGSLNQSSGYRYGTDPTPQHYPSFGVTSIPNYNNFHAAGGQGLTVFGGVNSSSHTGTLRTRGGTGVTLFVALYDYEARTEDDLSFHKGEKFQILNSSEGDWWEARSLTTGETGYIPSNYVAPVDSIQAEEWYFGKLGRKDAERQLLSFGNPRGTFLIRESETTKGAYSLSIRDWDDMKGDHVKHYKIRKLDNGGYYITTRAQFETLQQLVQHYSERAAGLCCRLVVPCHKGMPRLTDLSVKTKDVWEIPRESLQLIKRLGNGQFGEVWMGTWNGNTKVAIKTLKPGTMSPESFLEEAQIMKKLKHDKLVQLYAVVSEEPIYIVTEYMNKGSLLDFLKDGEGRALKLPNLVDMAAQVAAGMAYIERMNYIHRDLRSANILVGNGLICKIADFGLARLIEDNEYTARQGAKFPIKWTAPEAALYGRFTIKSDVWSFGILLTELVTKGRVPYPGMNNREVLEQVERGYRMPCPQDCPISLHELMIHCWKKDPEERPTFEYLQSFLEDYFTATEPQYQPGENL

[22] = target: PIK3CA (Phosphatidylinositol 4,5-bisphosphate 3-kinase catalytic subunit alpha isoform) (Homo sapiens, UniProt P42336); experiment: Inhibition of human full length PIK3CA assessed as residual activity at 5 uM using PI:PS (1:3) as a substrate incubated for 10 mins by scintillation counting analysis relative to control; details: full length PIK3CA enzyme, probe PI:PS (1:3), read-out: Activity
Sequence of PIK3CA (Phosphatidylinositol 4,5-bisphosphate 3-kinase catalytic subunit alpha isoform) (P42336 whole entry, canonical isoform): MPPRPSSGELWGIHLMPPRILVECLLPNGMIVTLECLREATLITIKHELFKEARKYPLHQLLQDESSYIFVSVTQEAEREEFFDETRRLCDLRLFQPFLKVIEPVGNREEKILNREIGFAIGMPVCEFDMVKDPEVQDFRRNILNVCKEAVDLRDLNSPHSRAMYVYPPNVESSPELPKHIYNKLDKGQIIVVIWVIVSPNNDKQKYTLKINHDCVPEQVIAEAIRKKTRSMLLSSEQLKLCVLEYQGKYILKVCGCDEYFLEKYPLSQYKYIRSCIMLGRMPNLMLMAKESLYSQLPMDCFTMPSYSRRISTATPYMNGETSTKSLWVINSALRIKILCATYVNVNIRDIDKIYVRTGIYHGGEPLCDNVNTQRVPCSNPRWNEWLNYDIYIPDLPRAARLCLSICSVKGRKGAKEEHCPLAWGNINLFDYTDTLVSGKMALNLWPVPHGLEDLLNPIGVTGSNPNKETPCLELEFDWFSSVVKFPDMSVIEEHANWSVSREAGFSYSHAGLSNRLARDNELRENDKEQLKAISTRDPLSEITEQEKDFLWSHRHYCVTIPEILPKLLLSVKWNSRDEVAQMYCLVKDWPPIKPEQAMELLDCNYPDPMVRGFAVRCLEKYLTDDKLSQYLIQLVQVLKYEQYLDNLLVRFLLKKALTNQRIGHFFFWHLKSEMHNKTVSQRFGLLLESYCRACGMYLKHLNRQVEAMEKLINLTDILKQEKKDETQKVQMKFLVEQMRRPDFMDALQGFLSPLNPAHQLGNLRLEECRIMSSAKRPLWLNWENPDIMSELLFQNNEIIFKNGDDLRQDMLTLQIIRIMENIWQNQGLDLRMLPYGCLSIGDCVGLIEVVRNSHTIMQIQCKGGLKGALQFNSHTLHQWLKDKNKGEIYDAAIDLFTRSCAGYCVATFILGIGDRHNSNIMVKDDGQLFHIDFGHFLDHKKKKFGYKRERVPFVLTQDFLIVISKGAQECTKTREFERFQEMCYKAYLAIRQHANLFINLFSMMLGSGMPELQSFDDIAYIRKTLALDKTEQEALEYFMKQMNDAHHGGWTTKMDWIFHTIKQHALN
In short: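 Radiometric kinase reaction with 10–50 ng enzyme and compound fixed at 5 μM, 10 μL at 30 °C for 10 min. Reactions spotted on filter and counted by scintillation. Residual activity is the mean ± SD of two independent experiments.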

[23] = Inhibition of full length ZIKA virus NS5 RNA dependent RNA polymerase incubated for 10 mins by picogreen staining based fluorescent analysis (Rvb= 1+/-0.2 uM)
[24] = West Nile virus, lineage 1 (Italy/2009), Huh-7, 48 h, read-out: IC50
[25] = Dengue virus, New Guinea C, Huh-7, 72 h, read-out: IC50

`Fc1cc(F)cc(/N=N/c2nc(NCCOc3ccccc3)nc3[nH]cnc23)c1` showed a CC50 [1] of 12 µM.
Work on `FC(F)(F)c1cccc(Nc2nc(NCCOc3ccccc3)c3nc[nH]c3n2)c1` yielded a CC50 [1] of 6 µM.
Work on `FC(F)(F)c1cc(/N=N/c2nc(NCCOc3ccccc3)nc3[nH]cnc23)cc(C(F)(F)F)c1` yielded a CC50 [1] of 7.5 µM.
With `OCCNc1nc(Nc2cccc(C(F)(F)F)c2)c2nc[nH]c2n1` the IC50 [2] was 10.6 µM, the IC50 [3, 24] was 1.9 µM and the selectivity ratio at 48 h [4] was 33. For the same compound, the CC50 [1] was 50 µM, the selectivity ratio at 72 h [5] was 11 and the selectivity ratio at 48 h [6] was 26. It also gave an IC50 [7] of 1.5 µM, a selectivity ratio at 72 h [8] of 5 and an IC50 [9, 25] of 4.5 µM.
`Fc1cccc(Nc2nc(NCCOc3ccccc3)c3nc[nH]c3n2)c1` showed a CC50 [1] of 8 µM.
For `Fc1cc(F)cc(NNc2nc(NCCOc3ccccc3)nc3[nH]cnc23)c1`, the CC50 [1] was 8.5 µM.
With `CNc1nc(Nc2cccc(C(F)(F)F)c2)c2nc[nH]c2n1` the IC50 ([3]; huh-7) was “Not Active”, the CC50 [10] was 200 µM and the selectivity ratio at 72 h [5] was 57. For the same compound, the IC50 [11] was 4.9 µM, the selectivity ratio at 72 h [12] was 41 and the IC50 [9, 25] was 3.5 µM.
`OCCNc1nc(Nc2cccc(F)c2)c2nc[nH]c2n1` showed an IC50 [2] of 8.9 µM, a CC50 [1] of 136 µM and a selectivity ratio at 72 h [5] of 5. For the same compound, the selectivity ratio at 72 h [8] was 15 and the IC50 [9, 25] was 29.8 µM.
For `COC(=O)c1cccc(Nc2nc(NCCOc3ccccc3)nc3[nH]cnc23)c1`, the IC50 [2] was 8.2 µM, the CC50 [1] was 100 µM and the selectivity ratio at 72 h [8] was 12. For the same compound, the IC50 ([9]; huh-7) was “Not Active”.
`COC(=O)c1cccc(Nc2nc(NCCO)nc3[nH]cnc23)c1` showed an IC50 [2] of 6.2 µM, a CC50 [10] of 200 µM and a selectivity ratio at 72 h [5] of 11. The selectivity ratio at 72 h [8] was 32 and the IC50 [9, 25] was 17.5 µM.
For `FC(F)(F)c1cc(NNc2nc(NCCOc3ccccc3)nc3[nH]cnc23)cc(C(F)(F)F)c1`, the CC50 [1] was 5 µM.
`CNc1nc(Nc2cccc(F)c2)c2nc[nH]c2n1` gave an IC50 [2] of 14.7 µM, a CC50 [1] of 84 µM and a selectivity ratio at 72 h [5] of 9. For the same compound, the selectivity ratio at 72 h [8] was 6 and the IC50 [9, 25] was 9.3 µM.
For `FC(F)(F)c1ccc(NNc2nc(NCCOc3ccccc3)nc3[nH]cnc23)cc1`, the CC50 [1] was 8 µM.
With `O=C(O)c1cccc(Nc2nc(NCCOc3ccccc3)nc3[nH]cnc23)c1` the IC50 [2] was 29 µM, the CC50 [10] was 200 µM and the selectivity ratio at 72 h [5] was 7. It also gave a selectivity ratio at 72 h [8] of 7 and an IC50 [9, 25] of 28.2 µM.
`FC(F)(F)c1cccc(NNc2nc(NCCOc3ccccc3)nc3[nH]cnc23)c1` gave a CC50 [1] of 7.5 µM.
For `CNc1nc(Nc2cccc(C(=O)O)c2)c2nc[nH]c2n1`, the IC50 [2] was 33.5 µM, the CC50 [10] was 200 µM and the selectivity ratio at 72 h [8] was 6. For the same compound, the IC50 ([9]; huh-7) was “Not Active”.
`Oc1cccc(Nc2nc(NCCOc3ccccc3)nc3[nH]cnc23)c1` gave an activity at 10 min, 5 µM [13] of 65% and an activity at 10 min, 5 µM [14] of over 98%.
For `Fc1cccc(/N=N/c2nc(NCCOc3ccccc3)nc3[nH]cnc23)c1`, the IC50 [2] was 2.8 µM, the IC50 [3, 24] was 0.6 µM and the Activity [15] was “Active”. It also gave a selectivity ratio at 48 h [4] of 30, a CC50 [1] of 18.5 µM and a selectivity ratio at 72 h [5] of 5. The IC50 [16] was “Not Active”, the activity at 10 min, 5 µM [13] was over 98% and the activity at 10 min, 5 µM [14] was over 98%. The IC50 [17] was 226 µM, the IC50 [18] was over 100 µM and the IC50 [19] was over 100 µM. The activity at 10 min, 5 µM [20] was over 98%, the activity at 10 min, 5 µM [21] was 89% and the selectivity ratio at 48 h [6] was 28. For the same compound, the activity at 10 min, 5 µM [22] was 78%, the IC50 [23] was over 100 µM and the IC50 [7] was 0.6 µM. For the same compound, the selectivity ratio at 72 h [8] was 7 and the IC50 [9, 25] was 4 µM.
Compound `Oc1ccc(Nc2nc(NCCOc3ccccc3)nc3[nH]cnc23)cc1O` has an IC50 [2] of 25 µM, a CC50 [10] of 200 µM and a selectivity ratio at 72 h [8] of 8. For the same compound, the IC50 ([9]; huh-7) was “Not Active”.
For `CNc1nc(Nc2cccc(C(=O)OC)c2)c2nc[nH]c2n1`, the IC50 [2] was 8 µM, the CC50 [10] was 200 µM and the selectivity ratio at 72 h [5] was 11. It also gave a selectivity ratio at 72 h [8] of 25 and an IC50 [9, 25] of 18 µM.
`FC(F)(F)c1ccc(/N=N/c2nc(NCCOc3ccccc3)nc3[nH]cnc23)cc1` gave a CC50 [1] of 8 µM.
`Nc1ncnc2c1ncn2[C@@H]1O[C@H](C[C@@H](N)CC[C@H](N)C(=O)O)[C@@H](O)[C@H]1O` [SINEFUNGIN] showed an IC50 ([16]; read-out: IC50) of 1.18 µM and an IC50 [17] of 0.63 µM.
`COc1cc(Nc2nc(NCCOc3ccccc3)nc3[nH]cnc23)cc(OC)c1OC` gave a CC50 [1] of 7.5 µM.
